FGF22 binding: binders of human FGF22 protein, primary screen, FGF22 synaptogenesis inhibitor project, biophysical, thermal shift, single point; recombinant FGF22 thermal shift, SYPRO orange fluorescence; percent of sucrose octasulfate shift, DMSO zero; Fibroblast growth factor 22 (Homo sapiens), Q9HCT0; activity (Tm shift, normalised), % at 9.99 µM; actives 1.5% (n = 340,000);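 active = mean Tm shift, scaled 0 neutral to 100 positive control, at about 1.3% or above, every replicate too, limit read from the data; inconclusive = no clear call, values can overlap the other calls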
Target sequence (Q9HCT0 whole entry, looked up): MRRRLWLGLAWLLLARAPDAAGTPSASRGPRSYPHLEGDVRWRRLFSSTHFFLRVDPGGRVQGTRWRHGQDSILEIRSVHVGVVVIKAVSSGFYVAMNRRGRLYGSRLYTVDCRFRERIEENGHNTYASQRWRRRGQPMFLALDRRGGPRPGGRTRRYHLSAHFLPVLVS
PglD inh: C. jejuni PglD acetyltransferase inhibitors, primary screen, biochemical, DTNB colorimetric, single point; purified PglD enzyme, DTNB colorimetric CoA detection; inhibition, % at 12.5 µM; actives 0.098% (n = 360,000); AID 602405, 2012; in the data active = inhibition above about 16%, passing the limit was not always enough; inconclusive = no clear call, values can overlap the other calls
C2C12 statin: suppressors of statin myotoxicity in C2C12 myotubes, primary screen, cell-based, single point, plate reader | C2C12 myotubes + simvastatin, ATP luminescence, 48 h; scaled: DMSO 0, geranylgeraniol control 100 | AID 602340, 2012 | actives 0.78% (n = 330,000) | rescue of ATP level, % at 7.49 µM;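 active = mean ATP rescue above about 67%, or every replicate alone reaching that limit, limit read from the data, passing the limit was not always enough; inconclusive = no clear call, values can overlap the other calls; inactive = mean under the limit and some replicate under it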;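 note: myotubes were challenged with 10 µM simvastatin during compound exposure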
E-sel inducer: E-selectin induction in HUVECs, primary screen, imaging, HUVEC, immunofluorescence imaging, single point. P16581. normalized: neutral wells 0, TNF-alpha wells 100. actives 0.37% (n = 260,000). activation, % at 7.58 µM;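 active = mean E-selectin-positive cell signal at least 10% of the positive control, reached in at least 60% of replicates, without over 20% cell loss; inconclusive = no rule given, readout overlaps actives, possibly toxicity-flagged; inactive = the rest, including those meeting only one limit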
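material = human umbilical vein endothelial cells (HUVEC), E-selectin induction | quantity = 3,000 cells/well | medium = EGM-2 growth medium on 0.1% gelatin-coated wells | technique = immunofluorescence imaging | read-out basis = % PE-positive cells | control set = TNF-alpha positive control, DMSO neutral control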
DENV2 CPE rescue: inhibitors of DENV2 cytopathic effect, primary screen, cell-based, plate reader, single concentration | DENV2-infected cells, cytopathic effect rescue | CPE inhibition, % at 9.99 µM | actives 1.7% (n = 350,000) | AID 651640, 2012; in the data active = CPE inhibition above about 20%, passing the limit was not always enough; inconclusive = no clear call, values can overlap the other calls; tested in BHK-21 cells
XiGFP reactiv: activators of inactive X chromosome reactivation, primary screen, imaging, XiGFP fibroblasts, GFP high-content imaging, set 2; XiGFP mouse fibroblasts, % GFP-positive cells imaging, 3 d; cells co-treated with 5-aza-dC sensitizer; scaled so ellipticine positive control = 100%; activation, % at 7.58 µM; actives 0.055% (n = 360,000); AID 743238, 2013;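 active = mean normalized replicate activation at least 10% and every replicate at or above 10%; inconclusive = only one of the two criteria met; inactive = mean below 10% and not all replicates reach 10%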
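System: 68-5-11 XiGFP fibroblast line; Timing: 3 days compound exposure; Compound dosing: one concentration, pinned; Benchmarks: positive control ellipticine, 6 µM final; Buffer or medium: DMEM containing 5-aza-dC.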
Large screens that a line does not name were inactive; ! = repeats disagree. Compounds with a hit are over-represented: about 3.3% of the library has one in this group of screens.

Cc1cc(NC(=O)COC(=O)[C@@H](NS(=O)(=O)c2ccccc2)C(C)C)no1	FGF22 binding 43 (no result: PglD inh, C2C12 statin, E-sel inducer)
OC[C@@H]1[C@@H](c2ccccc2)C2(CN(Cc3cccnc3)C2)N1Cc1ccncc1	none (no result: PglD inh, C2C12 statin)
Cc1ccccc1S(=O)(=O)N1CC(=O)N2[C@H](CO)[C@H](c3ccc(C#Cc4ccccc4)cc3)[C@H]2C1	DENV2 CPE rescue 24 (no result: FGF22 binding, PglD inh, C2C12 statin)
CC(C)CC#Cc1ccc2c(c1)O[C@@H](CN(C)C(=O)CC1CC1)[C@H](C)CN([C@H](C)CO)S2(=O)=O	none
COc1ccccc1NC(=S)N/N=C/c1ccc(O)cc1	FGF22 binding 1.5 (no result: PglD inh, C2C12 statin)
CCCc1cc(CNC(=O)C2CCC(=O)N(CCc3cccc(F)c3)C2)on1 (configuration not stated)	DENV2 CPE rescue 55 (no result: E-sel inducer)
Cc1noc(C)c1S(=O)(=O)Nc1ccc2c(c1)C(=O)N([C@H](C)CO)C[C@@H](C)[C@H](CN(C)Cc1ccc3c(c1)OCO3)OCCCC[C@@H](C)O2	none (no result: C2C12 statin)
CC(C)OC(=O)CC(=O)CSc1nc2c(c(-c3cccs3)c1C#N)CCC2	FGF22 binding 44 (no result: PglD inh, C2C12 statin, E-sel inducer, DENV2 CPE rescue)
CCC(=O)Nc1ccc(NC(=O)c2ccco2)cc1	none (no result: E-sel inducer, XiGFP reactiv)
CO[C@@H]1CN(C)C(=O)c2ccc(NS(=O)(=O)c3cccc(F)c3)cc2OC[C@H](C)N(Cc2cc(F)ccc2F)C[C@@H]1C	DENV2 CPE rescue 28
O=C(NC[C@@H]1CC[C@H]2[C@H](CN2Cc2cc(-c3ccccc3)on2)O1)c1ccc2c(c1)OCO2	none (no result: FGF22 binding, PglD inh, C2C12 statin, E-sel inducer, XiGFP reactiv)
Cn1c(=O)c2c(nc(NC3CCCCC3)n2CC(O)COc2ccccc2)n(C)c1=O (configuration not stated)	C2C12 statin 81 (no result: FGF22 binding, E-sel inducer, DENV2 CPE rescue, XiGFP reactiv)
C[C@H](CO)N1C[C@H](C)[C@@H](CN(C)S(=O)(=O)c2cn(C)cn2)Oc2ccc(NC(=O)CCC(F)(F)F)cc2C1=O	none (no result: E-sel inducer)
C[C@@H]1CN([C@@H](C)CO)C(=O)c2cccc(NC(=O)C3CC3)c2O[C@@H]1CN(C)C(=O)Nc1ccc2c(c1)OCO2	none
C[C@H](CO)N1C[C@H](C)[C@H](CN(C)Cc2ccccc2F)Oc2cc(C#CC3CC3)ccc2S1(=O)=O	none
O=C(C1CCCCC1)N1CC(=O)N2[C@H](CO)[C@H](c3ccc(C#CCc4ccccc4)cc3)[C@H]2C1	DENV2 CPE rescue 25.1 (no result: FGF22 binding, PglD inh, C2C12 statin)
Cc1cc2nc(CN(C)Cc3c(C(=O)N(C)C)nc4ccc(Cl)cn34)[nH]c2cc1C	FGF22 binding 43 (no result: PglD inh)
O=C1CN(C(=O)COC(=O)c2c(F)cccc2Cl)c2ccccc2N1	DENV2 CPE rescue 25.7
CCOC(=O)C1(CCOC)CCN(C2C3CC4CC(C3)CC2C4)CC1 (configuration not stated)	FGF22 binding 43
COCC(=O)N(C)C[C@@H]1Oc2ncc(-c3ccccc3C)cc2C(=O)N([C@H](C)CO)C[C@@H]1C	none
CCOC(=O)CCCCCC(=O)Nc1ccc2c(c1)CC(=O)N([C@@H](C)CO)C[C@H](C)[C@@H](CN(C)C(=O)Nc1ccc3c(c1)OCO3)O2	DENV2 CPE rescue 45.9
CO[C@H]1CN(C)C(=O)c2cc(NC(=O)c3nc4ccccc4s3)ccc2OC[C@H](C)NC[C@H]1C	none
CCCCOC(=O)C1CN(c2ccccc2)N=C1C(C)=O (configuration not stated)	FGF22 binding 43, DENV2 CPE rescue inconclusive (no result: PglD inh, C2C12 statin)
Cc1nc(NC(=O)/C=C/c2ccco2)sc1C	none (no result: PglD inh, C2C12 statin)
Cc1noc(C)c1NC(=O)Nc1ccc2c(c1)C(=O)N([C@@H](C)CO)C[C@H](C)[C@H](CN(C)Cc1ccccc1)O2	DENV2 CPE rescue 23
COC(=O)c1c(C(=O)OC)c2cc(C)ccn2c1Cl	C2C12 statin 100.7 (no result: FGF22 binding, E-sel inducer, DENV2 CPE rescue, XiGFP reactiv)
COc1ccc2c3c(n(C)c2c1)[C@@H](CO)N(C(=O)c1cccnc1)CC31CCN(S(=O)(=O)c2ccccc2)CC1	DENV2 CPE rescue 39.1 (no result: PglD inh, C2C12 statin)
Cc1nc2c(OCCC3CCCCC3)cccn2c1N(C)C(=O)CCC1CCCC1	DENV2 CPE rescue 41
O=C(NC(=S)NCCN1CCOCC1)c1ccc(F)cc1	none (no result: PglD inh, C2C12 statin)
CCOC(=O)C1CCCN(C2=NC(=O)/C(=C/c3ccc(N(C)C)cc3)S2)C1 (configuration not stated)	FGF22 binding 1.9
CO[C@H]1CN(C)C(=O)c2cc(NC(=O)c3cnccn3)ccc2OC[C@H](C)N(CC2CC2)C[C@@H]1C	DENV2 CPE rescue 35.0 (no result: PglD inh, C2C12 statin)
C[C@@H]1CN([C@@H](C)CO)C(=O)c2ccccc2-c2ccccc2CO[C@H]1CN(C)S(=O)(=O)c1cccs1	none (no result: C2C12 statin)
OC(COC(c1ccccc1)c1ccccc1)CN1CCOCC1 (configuration not stated)	E-sel inducer 71.6 (no result: PglD inh, C2C12 statin)
CC(=O)c1ccc(OC2(C)CCN(Cc3ccc(C)cc3)C2)cc1 (configuration not stated)	none
COc1ccc(C[C@@H]2CCn3nncc3COC[C@@H](CC(C)C)NC2=O)cc1	none (no result: FGF22 binding, PglD inh, C2C12 statin, E-sel inducer, DENV2 CPE rescue)
CC(=O)N(C)c1ccc(C(O)(C(F)(F)F)C(F)(F)F)cc1	none (no result: PglD inh, C2C12 statin, DENV2 CPE rescue)
COc1cc2nc(Nc3ccc(C)c(C)c3)nc(N)c2cc1OC	none
CCOc1ccccc1N	DENV2 CPE rescue 23.2 (no result: E-sel inducer, XiGFP reactiv)
O=C(CN1C(=O)C(=O)c2ccccc21)OCN1C(=O)c2ccccc2C1=O	FGF22 binding 43 (no result: E-sel inducer)
C[C@@H]1CN([C@H](C)CO)C(=O)Cc2cc(NS(=O)(=O)c3ccc(F)cc3)ccc2O[C@@H]1CN(C)Cc1ccc2c(c1)OCO2	none
O=C(CCCCCCCC(=O)NNC(=O)Nc1ccccc1)NNC(=O)Nc1ccccc1	DENV2 CPE rescue 115 (no result: PglD inh, C2C12 statin, E-sel inducer)
C[C@@H]1CCCCO[C@H](CN(C)S(=O)(=O)c2cccs2)[C@@H](C)CN([C@H](C)CO)C(=O)c2cc(NS(=O)(=O)c3ccc(Cl)cc3)ccc2O1	FGF22 binding 1.6 (no result: C2C12 statin, E-sel inducer)
C[C@@H]1CCCCO[C@@H](CN(C)C(=O)c2ccncc2)[C@H](C)CN([C@H](C)CO)C(=O)c2cc(NC(=O)NC3CCCCC3)ccc2O1	none (no result: C2C12 statin)
C[C@H](CO)N1C[C@H](C)[C@@H](CN(C)CC2CCCCC2)Oc2ccc(NS(=O)(=O)c3cn(C)cn3)cc2CC1=O	none
C[C@@H]1CN([C@H](C)CO)S(=O)(=O)c2ccc(C#CC3(O)CCCC3)cc2O[C@H]1CN(C)C(=O)Cc1cccnc1	none
Cc1nc(C)c(CC(=O)N/N=C/c2ccc(O)cc2)c(=O)[nH]1	DENV2 CPE rescue 31 (no result: PglD inh, C2C12 statin, E-sel inducer)

Compound activity deposited in PubChem BioAssay by Broad Institute.
